Source: PubChem
Shown are actives, neighbours in structure and some others; about 2.9% of the full set was active somewhere.
SIRT5 inh: sirtuin-5 (human) deacylase inhibition; Purified SirT5, succinyl-peptide AMC, trypsin-coupled fluorescence; inhibition, % at 15 µM; 1.1% of 330,000 active; AID 652115; in the data active = inhibition above about 15%
Target sequence (Q9NXA8 whole entry, looked up): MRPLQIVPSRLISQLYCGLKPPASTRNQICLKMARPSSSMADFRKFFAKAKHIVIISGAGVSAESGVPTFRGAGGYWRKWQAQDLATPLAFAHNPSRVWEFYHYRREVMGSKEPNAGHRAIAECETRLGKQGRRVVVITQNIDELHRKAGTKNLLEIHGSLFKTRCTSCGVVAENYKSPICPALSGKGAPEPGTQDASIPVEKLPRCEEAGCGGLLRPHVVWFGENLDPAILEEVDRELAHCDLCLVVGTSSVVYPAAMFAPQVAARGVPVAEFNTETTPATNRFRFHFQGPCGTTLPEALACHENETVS
PGC1a acetyl inh: PGC1a acetylation modulation, inhibitor mode; AID 651687; inhibition, % at 15.6 µM; 0.17% of 350,000 active; U2OS PGC1a acetylation, AlphaScreen anti-acetyl-lysine; with virally co-expressed GCN5 acetyltransferase;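 active = every replicate shows inhibition of at least 40%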;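 also: 0% = neutral control wells and 100% = positive control wells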
DENV2 CPE rescue: protects cells from dengue virus 2 cytopathic effect | 1.7% of 350,000 active | DENV2-infected cells, cytopathic effect rescue, plate reader | CPE inhibition, % at 9.99 µM; in the data active = CPE inhibition above about 20%, passing the limit was not always enough; tested in BHK-21 cells;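 also: 0% = median of neutral control wells and 100% = median of positive control wells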
Statin myotox sup: suppressors of simvastatin-induced myotoxicity in C2C12 myotubes; rescue of ATP level, % at 7.49 µM; AID 602340; 0.78% of 330,000 active; ATP luminescence, 48 h; scaled: DMSO 0, geranylgeraniol control 100;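 active = mean ATP rescue above about 67%, or every replicate alone reaching that limit, limit read from the data, passing the limit was not always enough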;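 also: myotubes were challenged with 10 µM simvastatin during compound exposure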
S100A4 MyoIIA: S100A4-myosin IIA interaction inhibition. P26447. S100A4/TAMRA-MyoIIA peptide fluorescence polarization. 0.14% of 360,000 active. inhibition, % at 10.7 µM;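 active = mean inhibition of at least 70% across replicates, with every replicate also reaching that level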
Target sequence (P26447 whole entry, looked up): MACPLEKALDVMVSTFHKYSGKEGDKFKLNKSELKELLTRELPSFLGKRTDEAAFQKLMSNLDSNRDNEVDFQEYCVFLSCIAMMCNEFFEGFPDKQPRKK
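Material: S100A4 monomer protein | Medium: HEPES pH 7.2 with CaCl2, KCl, NaCl, DTT, Triton | Reagent: Labelled myosin peptide probe, 5 nM | Doses: One dose per compound | Times: 5 min incubation before reading | Benchmarks: Neutral control DMSO, positive control TFP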
An asterisk follows results filed as active.

`C[C@@H]1CCCCO[C@@H](CN(C)Cc2ccc(C(F)(F)F)cc2)[C@H](C)CN([C@H](C)CO)C(=O)c2cc(NS(=O)(=O)c3ccccc3)ccc2O1` gave SIRT5 inh 18*, PGC1a acetyl inh -5, DENV2 CPE rescue 1 and S100A4 MyoIIA 17.
`O=C(NC1CCCC1)N1CCCCN2[C@H](C1)[C@@H](c1ccc(/C=C/c3ccccc3)cc1)[C@@H]2CO` gave SIRT5 inh 16*, PGC1a acetyl inh -11, DENV2 CPE rescue -24, Statin myotox sup -56 and S100A4 MyoIIA -7.
CCCCCCN1C[C@@H](O)[C@H](n2cc(C3CC3)nn2)C[C@@H]1c1ccc(OC)cc1 was read as SIRT5 inh 2, PGC1a acetyl inh 0, DENV2 CPE rescue -3, Statin myotox sup 4 and S100A4 MyoIIA -14.
`CCCC(=O)N1CC2(CCN(Cc3cccnc3)CC2)c2c([nH]c3cc(OC)ccc23)[C@H]1CO` gave PGC1a acetyl inh -6 and DENV2 CPE rescue 18.
For O=C(C[C@@H]1C=C[C@@H](NC(=O)Nc2ccccc2F)[C@H](CO)O1)NCc1ccccc1 the results were SIRT5 inh 1, PGC1a acetyl inh -2, DENV2 CPE rescue 2 and S100A4 MyoIIA 3.
For O=C(O)C1CCC(=O)N(C2CC2)C1c1ccccc1 (centres undefined) the results were PGC1a acetyl inh 11 and Statin myotox sup 107*.
For COCC(=O)N1CC2(C1)[C@@H](c1ccc(-c3ccccc3)cc1)[C@H](CO)N2C(=O)COC the results were SIRT5 inh 6, PGC1a acetyl inh 4, DENV2 CPE rescue 12 and S100A4 MyoIIA 1.
Cc1ccc(-c2noc(CCC(=O)NCC3CCN(Cc4cccc(C)c4)CC3)n2)cc1 was read as PGC1a acetyl inh -9 and Statin myotox sup 87*.
For CCN(C[C@@H]1N[C@H](CO)[C@@H]1c1ccccc1)C(=O)c1ccccc1 the results were SIRT5 inh 0, PGC1a acetyl inh 2, DENV2 CPE rescue -2, Statin myotox sup -7 and S100A4 MyoIIA -2.
`COc1ncnc2c1ncn2CCCN1CCN(Cc2cccc3ccccc23)CC1` gave SIRT5 inh 26*, PGC1a acetyl inh -3, DENV2 CPE rescue 0, Statin myotox sup -1 and S100A4 MyoIIA -2.
`O=C(C[C@H]1C=C[C@H](NC(=O)c2cccc(F)c2)[C@H](CO)O1)NCc1ccc(Oc2ccccc2)cc1` gave SIRT5 inh 0, PGC1a acetyl inh 0, DENV2 CPE rescue 14 and S100A4 MyoIIA 3.
Screening O=C(NCc1ccccc1)C1CCC(CNS(=O)(=O)c2cccs2)CC1 (centres undefined) returned SIRT5 inh -1, PGC1a acetyl inh 2, DENV2 CPE rescue -2, Statin myotox sup 97* and S100A4 MyoIIA -1.
For C[C@@H]1CN([C@@H](C)CO)C(=O)c2cc(N(C)C)ccc2O[C@@H](C)CCCCO[C@H]1CN(C)C(=O)Nc1cccc2ccccc12 the results were SIRT5 inh 0, PGC1a acetyl inh -42, DENV2 CPE rescue -16, Statin myotox sup -13 and S100A4 MyoIIA -4.
Screening Cc1noc(C)c1S(=O)(=O)Nc1ccc2c(c1)CC(=O)N([C@@H](C)CO)C[C@@H](C)[C@@H](CN(C)S(=O)(=O)c1ccccc1)O2 returned SIRT5 inh -3, PGC1a acetyl inh 9, DENV2 CPE rescue -5, Statin myotox sup 11 and S100A4 MyoIIA 8.
For CCCCCCCNC(=O)C1(CC2CC(c3ccccc3)=NO2)CCN(C(=O)OC(C)(C)C)CC1 (centres undefined) the results were SIRT5 inh 17*, PGC1a acetyl inh -23, DENV2 CPE rescue 0, Statin myotox sup -12 and S100A4 MyoIIA -7.
COc1cc(/C=C(\C#N)C(=O)Nc2cccc(C(=O)O)c2)ccc1OCc1ccc(F)cc1 was read as SIRT5 inh 2, DENV2 CPE rescue -1, Statin myotox sup 33 and S100A4 MyoIIA -1.
CCN(CC(=O)Nc1c(F)cccc1F)C(=O)c1ccc(C(F)(F)F)cc1 was read as SIRT5 inh -3, DENV2 CPE rescue 6, Statin myotox sup 6 and S100A4 MyoIIA -1.
